Assay results: ChEMBL document CHEMBL3091381, “In vitro cytotoxicity on human ovarian cancer cells by T-type calcium channel blockers” (Bioorg Med Chem Lett, 2013)
Activity calls are given as the source filed them. The calls are words filed in the database; no cut-off is given here.

Columns and labels:
[1] = Cytotoxicity against human paclitaxel-resistant A2780T cells after 48 hrs by MTT assay; type: functional, cell-based; conditions: A2780/Taxol
Outline: (§1)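 MTT viability assay. Cells were seeded and grown 24 h, then exposed 48 h to a range of concentrations of test agent in DMSO (0.1% final), with vehicle-matched DMSO controls. Medium was replaced by 0.5 mg/mL MTT in RPMI with 10% FBS for 2 h at 37 °C. Dye was solubilized and absorbance read. IC50 from dose–response curves, three independent experiments.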

[2] = target: T1, Voltage-dependent T-type calcium channel subunit alpha-1G (Homo sapiens, UniProt O43497); assay: Inhibition of t-type Cav3.1 channel (unknown origin) expressed in HEK293 cells assessed as inhibition of 50 ms depolarizing voltage step-induced current at 1 uM by whole cell patch-clamp method relative to control; type: cell-based
[3] = tested on: A2780; assay: Cytotoxicity against human A2780 cells after 48 hrs by MTT assay; type: functional, cell-based; conditions: A2780, 48 h; outline: as §1
[4] = tested on: SK-OV-3; assay: Cytotoxicity against human SKOV3 cells after 48 hrs by MTT assay; type: functional, cell-based; conditions: SK-OV-3, 48 h; outline: as §1
[5] = tested on: Mus musculus; assay: Toxicity in BALB/c mouse assessed as mortality at 40 mg/kg, po for 2 weeks; type: organism-based; design: dose 40 mg/kg, route oral; conditions: in vivo, 336 h
[6] = tested on: A2780; assay: Induction of apoptosis in human A2780 cells assessed as cell shrinkage, membrane blebbing, chromatin condensation and apoptotic body formation at 6 uM after 24 hrs by DAPI staining; type: functional, cell-based
Outline: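 A2780 cells exposed 24 h to 6 µM compound, then fixed, washed three times in PBS and stained 5 min with 0.1 µg/mL DAPI. Cells were washed, mounted in PBS with 10% glycerol and examined by fluorescence microscopy for shrinkage, blebbing, chromatin condensation and apoptotic bodies.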

[7] = tested on: HEK293; assay: Cytotoxicity against human HEK293 cells after 48 hrs by MTT assay; type: cell-based; conditions: HEK293, 48 h; outline: as §1
[8] = tested on: A2780; assay: Cell cycle arrest in human A2780 cells assessed as accumulation at G0/G1 phase at 6 uM after 24 hrs by FACS analysis; type: functional
Outline: (§2)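 A2780 or paclitaxel-resistant A2780-T cells treated 24 h with compound at 0, 2, 4, 6 or 8 µM, depending on the series. Fixed cells were washed in PBS and stained 30 min in the dark with PI plus 100 µg/mL DNase-free RNase A. Phase distribution was read by flow cytometry. Means ± SD of three independent experiments; ANOVA with Dunnett's post-hoc test versus untreated control.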

[9] = Cell cycle arrest in human paclitaxel-resistant A2780T cells assessed as accumulation at sub-G1 phase after 24 hrs by FACS analysis; type: functional, cell-based; conditions: A2780/Taxol, in the assay text read “G1 phase” for “sub-G1 phase”; outline: as §2
[10] = target: T1, Voltage-dependent T-type calcium channel subunit alpha-1G; assay: Inhibition of t-type Cav3.1 channel (unknown origin) expressed in HEK293 cells assessed as inhibition of 50 ms depolarizing voltage step-induced current by whole cell patch-clamp method; type: cell-based
[11] = tested on: A2780; assay: Cell cycle arrest in human A2780 cells assessed as accumulation at sub-G1 phase at 6 uM after 24 hrs by FACS analysis; type: functional; outline: as §2
[12] = tested on: A2780; assay: Cell cycle arrest in human A2780 cells assessed as accumulation at sub-G1 phase after 24 hrs by FACS analysis; type: functional, cell-based; conditions: in the assay text read “G1 phase” for “sub-G1 phase”; outline: as §2
[13] = tested on: A2780; assay: Cell cycle arrest in human A2780 cells assessed as accumulation at G2/M phase at 6 uM after 24 hrs by FACS analysis; type: functional; outline: as §2
[14] = tested on: A2780; assay: Cell cycle arrest in human A2780 cells assessed as accumulation at S phase at 6 uM after 24 hrs by FACS analysis; type: functional; outline: as §2
[15] = Ratio of IC50 for mibefradil to compound IC50 for human paclitaxel-resistant A2780T cells; type: functional
[16] = tested on: A2780; assay: Cell cycle arrest in human A2780 cells assessed as accumulation at sub-G1 phase at 8 uM after 24 hrs by FACS analysis (reference value: 3.1%); type: functional; outline: as §2
[17] = Cell cycle arrest in human paclitaxel-resistant A2780T cells assessed as accumulation at sub-G1 phase at 8 uM after 24 hrs by FACS analysis; type: functional, cell-based; conditions: A2780/Taxol; outline: as §2
[18] = Cell cycle arrest in human paclitaxel-resistant A2780T cells assessed as accumulation at sub-G1 phase at 2 to 4 uM after 24 hrs by FACS analysis; type: functional, cell-based; conditions: A2780/Taxol; outline: as §2
[19] = tested on: A2780; assay: Cell cycle arrest in human A2780 cells assessed as accumulation at sub-G1 phase at 2 to 4 uM after 24 hrs by FACS analysis; type: functional; outline: as §2

T1 sequence (O43497 whole entry): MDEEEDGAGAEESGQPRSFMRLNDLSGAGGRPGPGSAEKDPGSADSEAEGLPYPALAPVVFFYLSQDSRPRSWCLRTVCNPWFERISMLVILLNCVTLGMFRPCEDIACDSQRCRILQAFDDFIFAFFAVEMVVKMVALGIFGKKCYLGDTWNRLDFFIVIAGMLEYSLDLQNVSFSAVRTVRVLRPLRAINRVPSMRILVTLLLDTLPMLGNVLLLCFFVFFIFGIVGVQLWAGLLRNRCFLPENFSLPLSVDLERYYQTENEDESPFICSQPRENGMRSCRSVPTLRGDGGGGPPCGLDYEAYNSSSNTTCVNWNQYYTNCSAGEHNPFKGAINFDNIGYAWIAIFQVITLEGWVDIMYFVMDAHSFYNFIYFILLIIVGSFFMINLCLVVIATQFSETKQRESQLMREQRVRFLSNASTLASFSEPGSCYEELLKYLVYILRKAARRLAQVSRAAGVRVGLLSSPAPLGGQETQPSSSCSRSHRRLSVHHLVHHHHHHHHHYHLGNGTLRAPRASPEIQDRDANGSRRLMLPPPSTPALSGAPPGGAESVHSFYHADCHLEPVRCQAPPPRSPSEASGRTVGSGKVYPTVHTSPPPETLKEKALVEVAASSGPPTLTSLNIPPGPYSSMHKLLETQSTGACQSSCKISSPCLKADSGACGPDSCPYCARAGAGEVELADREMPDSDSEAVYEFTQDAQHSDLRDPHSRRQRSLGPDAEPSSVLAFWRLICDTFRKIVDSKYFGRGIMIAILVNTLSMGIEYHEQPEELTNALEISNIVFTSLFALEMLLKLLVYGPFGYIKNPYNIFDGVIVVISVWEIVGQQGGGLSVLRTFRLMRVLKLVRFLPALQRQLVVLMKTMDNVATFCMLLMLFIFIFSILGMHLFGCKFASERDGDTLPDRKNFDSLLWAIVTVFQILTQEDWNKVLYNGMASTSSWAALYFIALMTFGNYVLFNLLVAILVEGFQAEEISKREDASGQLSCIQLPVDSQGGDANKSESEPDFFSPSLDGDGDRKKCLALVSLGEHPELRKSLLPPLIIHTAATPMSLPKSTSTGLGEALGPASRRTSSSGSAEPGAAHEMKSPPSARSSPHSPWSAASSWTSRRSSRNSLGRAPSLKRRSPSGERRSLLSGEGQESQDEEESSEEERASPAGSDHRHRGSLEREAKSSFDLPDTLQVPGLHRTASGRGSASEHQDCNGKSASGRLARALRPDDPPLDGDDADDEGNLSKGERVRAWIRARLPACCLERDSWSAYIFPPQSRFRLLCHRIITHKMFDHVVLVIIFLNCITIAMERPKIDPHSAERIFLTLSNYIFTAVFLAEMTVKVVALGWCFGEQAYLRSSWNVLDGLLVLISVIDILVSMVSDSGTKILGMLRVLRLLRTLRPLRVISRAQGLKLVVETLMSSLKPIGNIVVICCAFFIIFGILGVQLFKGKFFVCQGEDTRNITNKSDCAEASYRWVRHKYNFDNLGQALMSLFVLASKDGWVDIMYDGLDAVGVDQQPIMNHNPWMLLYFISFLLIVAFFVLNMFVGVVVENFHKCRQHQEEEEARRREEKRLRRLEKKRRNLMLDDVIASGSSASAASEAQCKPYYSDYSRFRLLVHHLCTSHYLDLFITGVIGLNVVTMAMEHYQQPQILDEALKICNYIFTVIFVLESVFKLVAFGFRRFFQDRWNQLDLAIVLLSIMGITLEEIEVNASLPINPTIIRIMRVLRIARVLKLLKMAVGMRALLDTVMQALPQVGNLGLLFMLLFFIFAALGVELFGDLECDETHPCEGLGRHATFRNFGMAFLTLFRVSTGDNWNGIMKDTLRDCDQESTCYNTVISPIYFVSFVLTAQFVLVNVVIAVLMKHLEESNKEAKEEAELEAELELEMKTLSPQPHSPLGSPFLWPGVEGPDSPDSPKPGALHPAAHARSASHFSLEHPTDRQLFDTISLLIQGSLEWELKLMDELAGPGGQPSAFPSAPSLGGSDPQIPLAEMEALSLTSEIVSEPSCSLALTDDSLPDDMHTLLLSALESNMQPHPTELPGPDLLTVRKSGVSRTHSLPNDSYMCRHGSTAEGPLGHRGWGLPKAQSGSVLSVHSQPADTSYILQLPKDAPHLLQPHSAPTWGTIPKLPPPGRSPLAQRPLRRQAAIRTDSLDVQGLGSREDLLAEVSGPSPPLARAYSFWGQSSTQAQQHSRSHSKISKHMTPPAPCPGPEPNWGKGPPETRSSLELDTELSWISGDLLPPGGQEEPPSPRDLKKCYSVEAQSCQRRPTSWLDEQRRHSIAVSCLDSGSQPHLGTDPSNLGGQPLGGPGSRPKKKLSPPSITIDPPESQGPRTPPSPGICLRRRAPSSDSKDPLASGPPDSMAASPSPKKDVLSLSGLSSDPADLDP

| inhibition [2] [%] | IC50 [10] [nM] | SMILES | IC50 [1] [nM] | IC50 [3] [nM] | IC50 [4] [nM] | also measured |
| --- | --- | --- | --- | --- | --- | --- |
| 55.1 | – | COCC(=O)O[C@]1(CCN(C)CCCc2nc3ccccc3[nH]2)CCc2cc(F)ccc2[C@@H]1C(C)C [MIBEFRADIL] | 35300 | 24200 | 20500 | – |
| 68.2 | 390 | COc1ccc(CNC(=O)CC2c3ccccc3N=C(N(C)CCCCCN(C)C)N2c2ccc(-c3ccccc3)cc2)cc1 (stereo not given) | 2520 | 1380 | 4460 | – |
| 76.6 | 260 | CN(C)CCCCCN(C)C1=Nc2ccccc2C(CC(=O)NCc2ccccc2)N1c1ccc(-c2ccccc2)cc1 (stereo not given) | 1600 | 1060 | 2470 | Ratio IC50 [15]: 20; Activity [16]: 71.4%; Activity [17]: 95.4%; Activity [8]: 25.6%; Activity [11]: 63.3%; Activity [18]: 14.7%; Activity [19]: 61.4%; Activity [13]: 5.3%; Activity [14]: 5.8% |
| 66.7 | 550 | CN(C)CCCCCCN(C)C1=Nc2ccccc2C(CC(=O)NCc2ccccc2)N1c1ccc(-c2ccccc2)cc1 (stereo not given) | 1740 | 1190 | 5780 | Ratio IC50 [15]: 20 |
| 43.9 | – | CN(C)CCN1CCN(C2=Nc3ccccc3C(CC(=O)NCc3ccccn3)N2c2ccc(-c3ccccc3)cc2)CC1 (stereo not given) | > 5000 | 4860 | 5080 | – |
| 30.9 | – | CN(C)CCCCCN(C)C1=Nc2ccccc2C(CC(=O)NCc2ccccc2)N1c1ccc(-c2ccccn2)cc1 (stereo not given) | > 5000 | – | 2410 | – |
| 46.8 | – | CN(C)CCN1CCN(C2=Nc3ccccc3C(CC(=O)NCc3ccccc3)N2c2ccc(-c3ccccc3)cc2)CC1 (stereo not given) | 2390 | 1390 | 1970 | – |
| 29.1 | – | CN(C)CCN1CCN(C2=Nc3ccccc3C(CC(=O)NCc3ccncc3)N2c2ccc(-c3ccccc3)cc2)CC1 (stereo not given) | > 5000 | > 5000 | 11700 | – |
| 57.8 | 460 | Cc1ccc(CNC(=O)CC2c3ccccc3N=C(N3CCN(CCN(C)C)CC3)N2c2ccc(-c3ccccc3)cc2)cc1 (stereo not given) | 3520 | 1600 | 2330 | – |
| 81.7 | 310 | CN(C)CCCCN(C)C1=Nc2ccccc2C(CC(=O)NCc2ccccc2)N1c1ccc(-c2ccccc2)cc1 (stereo not given) | 3970 | 1650 | 9780 | – |
| 32.3 | – | CN(C)CCN1CCN(C2=Nc3ccccc3C(CC(=O)NCc3ccccc3)N2c2ccc(-c3ccccn3)cc2)CC1 (stereo not given) | > 5000 | > 5000 | – | – |

| SMILES | inhibition [2] [%] | IC50 [10] [nM] | IC50 [1] [nM] | IC50 [3] [nM] | IC50 [4] [nM] | also measured |
| --- | --- | --- | --- | --- | --- | --- |
| CN(C)CCN1CCN(C2=Nc3ccccc3C(CC(=O)NCc3ccc(F)cc3)N2c2ccc(-c3ccccc3)cc2)CC1 (stereo not given) | 81 | 320 | 4000 | 1600 | 3090 | Activity [5]: Non-toxic; Activity [6]: Active; IC50 [7]: 10000 nM; Activity [8]: 66.7%; Activity [9]: Dose-dependent effect; Activity [11]: 18.1%; Activity [12]: Dose-dependent effect; Activity [13]: 8.1%; Activity [14]: 7.1% |
| COc1ccc(CNC(=O)CC2c3ccccc3N=C(N3CCN(CCN(C)C)CC3)N2c2ccc(-c3ccccc3)cc2)cc1 (stereo not given) | 75.9 | 310 | 3820 | 1440 | 2470 | Activity [5]: Non-toxic; Activity [6]: Active; IC50 [7]: 9280 nM; Activity [8]: 63.8%; Activity [9]: Dose-dependent effect; Activity [11]: 21.6%; Activity [12]: Dose-dependent effect; Activity [13]: 7.3%; Activity [14]: 7.3% |
